This is an account of results in PubChem BioAssay.

Broadly, the viability is a read-out of living cells in per cent, often relative to untreated cells. As usually defined, the inhibition is the relative decrease from the control value, in per cent.

Assay [1] is described as follows: reducers of endogenous Her2 protein level, primary screen, SKBR3 breast tumor cells, AlphaScreen, ATP viability (AID 461;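 active = Her2 level under about 52% in both replicate screens, with viability over 70% of control, limit read from the data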;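 as to Her2 level: lower value means less Her2 protein in the cells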;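 as to viability: percent of carrier control wells set as 100% viability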). Conditions: 18-24 h, measured here: SKBR3 viability, ATP luminescence, at 10 µM. For orientation: Alpha assays give light when donor and acceptor beads are brought close together.
Assay [2] has as its target Receptor tyrosine-protein kinase erbB-2 (Homo sapiens) (UniProt P04626). The description is as above. The note with it: 18-24 h, at 10 µM, stronger effect = lower value.
Assay [3] is described as follows: SK-BR-3 cell growth inhibitors, pilot screen, 24 h, human (AID 572;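 active = viability at or below 10% of carrier control in both of two separate runs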;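 also: compound exposure lasted between 18 and 24 h rather than exactly 24 h; 100% = carrier-treated control wells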). The note with it: SK-BR-3 viability, CellTiter-Glo luminescence, at 10 µM, stronger effect = lower value. For orientation: In ATP-based viability assays light output follows the ATP content of the culture.
The nature of assay [4]: HUVEC growth inhibition – cell-based, human, primary screen (AID 575;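 active = viability at or below 30% in both replicate assays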;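 also: 100% = median of untreated cell wells with 0.1% DMSO on each plate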). Conditions: HUVEC proliferation, CellTiter-Glo luminescence, 72 h; at 10 µM; stronger effect = lower value. In outline:
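material = primary HUVEC, no more than 12 passages | input = 1250 cells per well | controls = vehicle and MePR control wells | measured by = CTG luminescence | times = 72 h compound incubation | format = collagen-coated 384-well format | read-out = % viability vs DMSO wells | doses = single 10 µM dose, 0.1% DMSO, from 5x medium stock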

The nature of assay [5]: growth inhibitors of H69AR lung tumor, primary screen, human, duplicate replicates (AID 580).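 Also: 100% = mean luminescence of untreated wells and 0% = no signal.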 Conditions: H69AR lung tumor cells viability, ATP luminescence, 72 h; at 10 µM; stronger effect = lower value.
The nature of assay [6]: reversal of MRP1-mediated doxorubicin resistance, pilot screen, H69AR cells, doxorubicin co-treatment (AID 601;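 active = viability loss from added drug above about 55%, and viability with drug at most 40%, in both replicates, limit read from the data, passing the limit was not always enough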). The note with it: CellTiter-Glo, 72 h, at 10 µM; for differential viability (reversal): stronger effect = higher value.
Assay [7] can be described thus: 384-well plate pilot, post-Golgi transport modulator project, inhibition of yeast transport mutant growth (AID 636; in the data active = inhibition above about 31%). The note with it: absorbance 615 nm, about 18 h, stronger effect = higher value.
Assay [8] is described as follows: growth suppression of yeast trafficking mutant, preliminary HTS, modulators of trafficking downstream of Golgi apparatus project, 1536-format plate, OD 615 nm (AID 637; in the data active = inhibition above about 30%). The note with it: yeast transport mutant growth, absorbance 615 nm, 18 h; stronger effect = higher value.
Where [9] appears, read: H69AR cells + 2 uM doxorubicin, measured here: viability with 2 uM doxorubicin, stronger effect = lower value.
Where [10] appears, read: H69AR cells, compound alone cytotoxicity.

The source made the active and inactive calls.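 The calls were made as follows, unless noted: active = viability at or under a set limit in both replicates, limit being median viability minus 3 SD (cut at about 48% in these data, passing the limit was not always enough); inconclusive = at or under the limit in just one replicate; inactive = at or above the limit in both replicates.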 Square brackets hold non-standard residues; d marks the D form. Peptide text beside a SMILES is read from it. ξ: configuration not given here. ξV = CC(C)C(N)C(=O)O

Receptor tyrosine-protein kinase erbB-2 (Homo sapiens), sequence (P04626 whole entry, looked up): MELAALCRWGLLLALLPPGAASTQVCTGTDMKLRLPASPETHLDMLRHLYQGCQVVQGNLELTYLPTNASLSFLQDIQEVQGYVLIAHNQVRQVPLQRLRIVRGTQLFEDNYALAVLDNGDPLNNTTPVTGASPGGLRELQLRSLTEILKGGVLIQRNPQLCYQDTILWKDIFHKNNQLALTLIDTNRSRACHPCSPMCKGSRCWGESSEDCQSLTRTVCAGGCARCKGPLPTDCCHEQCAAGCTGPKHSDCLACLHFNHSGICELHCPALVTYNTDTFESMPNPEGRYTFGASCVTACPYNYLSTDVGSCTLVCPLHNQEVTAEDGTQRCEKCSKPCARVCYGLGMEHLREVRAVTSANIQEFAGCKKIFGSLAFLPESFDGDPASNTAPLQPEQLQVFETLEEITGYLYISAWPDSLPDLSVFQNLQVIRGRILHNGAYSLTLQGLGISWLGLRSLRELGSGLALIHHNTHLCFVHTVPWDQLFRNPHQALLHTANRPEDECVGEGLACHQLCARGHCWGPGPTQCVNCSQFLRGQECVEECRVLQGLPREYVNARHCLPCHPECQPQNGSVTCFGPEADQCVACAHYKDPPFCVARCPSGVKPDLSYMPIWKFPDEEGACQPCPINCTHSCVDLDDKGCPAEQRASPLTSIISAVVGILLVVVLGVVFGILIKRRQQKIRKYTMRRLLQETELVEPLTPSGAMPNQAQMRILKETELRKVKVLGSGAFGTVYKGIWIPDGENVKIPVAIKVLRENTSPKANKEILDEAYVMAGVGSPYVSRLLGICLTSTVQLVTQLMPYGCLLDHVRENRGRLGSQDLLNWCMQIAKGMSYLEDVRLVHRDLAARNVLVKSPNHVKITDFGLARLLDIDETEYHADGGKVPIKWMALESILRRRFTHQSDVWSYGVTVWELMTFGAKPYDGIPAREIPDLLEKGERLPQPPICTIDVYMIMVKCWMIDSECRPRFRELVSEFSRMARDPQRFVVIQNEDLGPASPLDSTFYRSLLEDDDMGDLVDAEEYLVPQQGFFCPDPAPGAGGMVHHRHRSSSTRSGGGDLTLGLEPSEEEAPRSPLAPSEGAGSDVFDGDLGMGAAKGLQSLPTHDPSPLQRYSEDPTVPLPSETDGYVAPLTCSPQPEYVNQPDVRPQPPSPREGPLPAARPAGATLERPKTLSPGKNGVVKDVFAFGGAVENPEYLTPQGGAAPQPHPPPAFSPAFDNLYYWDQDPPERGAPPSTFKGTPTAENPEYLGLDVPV

Regarding `Cc1c(=O)n(OCc2ccccn2)c2ccccc2[n+]1[O-]`, the viability was 84% in assay [1]; 84% (inactive) in assay [3]; 105% (inactive) in assay [4]; 94.2% (inactive) in assay [5]; 86% in assay [6] (setting [9]); 94.2% in assay [6] (setting [10]). Moreover, the Her2 level in assay [2] is 76% (inactive). For the same molecule, the differential viability (reversal) in assay [6] (H69AR cells + 2 uM doxorubicin) was 8.18% (inactive). For the same molecule, the values for the inhibition in assay [7] and in assay [8] were -5.92% (inactive) and -1.27% (inactive), respectively.

For `O=C(Nc1ccc(N2CCN(Cc3ccccc3Cl)CC2)cc1)c1cccnc1`, the viability in assay [1] is 91%; in assay [3], 91% (inactive); in assay [4], 117% (inactive); in assay [5], 103% (inactive); in assay [6] (setting [9]), 98%; in assay [6] (setting [10]), 103%. The Her2 level in assay [2] is 108% (inactive). In addition, the differential viability (reversal) in assay [6] (H69AR cells + 2 uM doxorubicin) was 5.44% (inactive). The inhibition in assay [7] is 2.16% (inactive); in assay [8], 0.82% (inactive).

As to `COc1ccc(CC(=O)Nc2ccc(-c3nnc(-c4ccc(C)cc4)o3)cc2)cc1`, the viability is 114% in assay [1]; 114% (inactive) in assay [3]; 69.9% (inactive) in assay [4]; 4.72% (active) in assay [5]; 4.76% in assay [6] (setting [9]); 4.72% in assay [6] (setting [10]). The Her2 level in assay [2] was 81.5% (inactive). Further, the differential viability (reversal) in assay [6] (H69AR cells + 2 uM doxorubicin) was -0.04% (inactive). In addition, the inhibition in assay [7] is -1.58% (inactive); in assay [8], -1.75% (inactive).

As for `O=C(COC(=O)C1CC(=O)N(c2ccccc2)C1)c1ccccc1` (stereo not given), the viability in assay [1] was 99.5%; in assay [3], 99.5% (inactive); in assay [4], 101% (inactive); in assay [5] it was 86.6% (inactive); in assay [6] (setting [9]), 96.5%; in assay [6] (setting [10]) it was 86.6%. Moreover, in assay [2], the Her2 level is 107% (inactive). For the same molecule, the differential viability (reversal) in assay [6] (H69AR cells + 2 uM doxorubicin) is -9.89% (inactive). Further, the figures for the inhibition in assay [7] and in assay [8] were 4.1% (inactive) and -6.67% (inactive), respectively.

For `O=C(CSc1nnc(CNC(=O)c2cccs2)o1)Nc1cccc(C(F)(F)F)c1`, the viability in assay [1] was 83.5%; in assay [3], 83.5% (inactive); in assay [4] it was 82.7% (inactive); in assay [5], 92.8% (inactive); in assay [6] (setting [9]) it was 90.9%; in assay [6] (setting [10]), 92.8%. In addition, the Her2 level in assay [2] is 98.5% (inactive). The differential viability (reversal) in assay [6] (H69AR cells + 2 uM doxorubicin) was 1.86% (inactive). For the same molecule, the inhibition in assay [7] is -0.13% (inactive); in assay [8], -7% (inactive).

Consider `O=C1c2ccccc2C(=O)N1CNc1ccccc1`, for which the viability in assay [1] was 96.5%; in assay [3], 96.5% (inactive); in assay [4], 108% (inactive); in assay [5], 101% (inactive); in assay [6] (setting [9]), 118%; in assay [6] (setting [10]), 101%. Further, the Her2 level in assay [2] is 93.5% (inactive). Moreover, the differential viability (reversal) in assay [6] (H69AR cells + 2 uM doxorubicin) is -17.7% (inactive). For the same molecule, the inhibition in assay [7] is -5.2% (inactive); in assay [8] it was -1.15% (inactive).

For `CCC(c1nnnn1C(C)(C)C)N1CCN(C2CCCC2)CC1` (stereo not given), the viability in assay [1] was 98.5%; in assay [3] it was 98.5% (inactive); in assay [4], 103% (inactive); in assay [5], 107% (inactive); in assay [6] (setting [9]), 89.3%; in assay [6] (setting [10]) it was 107%. Further, the Her2 level in assay [2] was 114% (inactive). Besides, the differential viability (reversal) in assay [6] (H69AR cells + 2 uM doxorubicin) is 17.5% (inactive). Moreover, the values for the inhibition in assay [7] and in assay [8] were 1.2% (inactive) and 4.59% (inactive), respectively.

For the molecule `CC(C)C(NC(=O)c1ccco1)C(=O)NCC(c1ccco1)N1CCCCC1` (stereo not given), the viability was 96.5% in assay [1]; 96.5% (inactive) in assay [3]; 94.8% (inactive) in assay [4]; 93.9% (inactive) in assay [5]; 75.8% in assay [6] (setting [9]); 93.9% in assay [6] (setting [10]). In addition, in assay [2], the Her2 level was 94.5% (inactive). In addition, the differential viability (reversal) in assay [6] (H69AR cells + 2 uM doxorubicin) is 18.1% (inactive). Further, the inhibition in assay [7] is -2.97% (inactive); in assay [8] it was -0.32% (inactive).

As to `CC(=O)NC(C(=O)NCC(N)=O)C(C)C` (stereo not given) (Ac-[ξV]-Gly-NH2), the viability in assay [1] is 90%; in assay [3], 90% (inactive); in assay [4], 100% (inactive); in assay [5], 93.9% (inactive); in assay [6] (setting [9]), 95.7%; in assay [6] (setting [10]), 93.9%. Besides, the Her2 level in assay [2] is 104% (inactive). Moreover, the differential viability (reversal) in assay [6] (H69AR cells + 2 uM doxorubicin) was -1.82% (inactive). The results for the inhibition in assay [7] and in assay [8] were -5.58% (inactive) and -9.05% (inactive), respectively.

As to `CCCN1CCN(CCCNC(=O)C2CCCN(c3nc4ccc(OCC)cc4s3)C2)CC1` (stereo not given), the viability is 85.5% in assay [1]; 85.5% (inactive) in assay [3]; 74.8% (inactive) in assay [4]; 87.3% (inactive) in assay [5]; 88.8% in assay [6] (setting [9]); 87.3% in assay [6] (setting [10]). For the same molecule, the Her2 level in assay [2] was 118% (inactive). Moreover, the differential viability (reversal) in assay [6] (H69AR cells + 2 uM doxorubicin) is -1.46% (inactive). For the same molecule, the results for the inhibition in assay [7] and in assay [8] were -5.39% (inactive) and 0.83% (inactive), respectively.

With `COc1cccc(-c2nc(CSCC(=O)N3CCc4ccccc43)c(C)o2)c1`, the viability is 82.5% in assay [1]; 82.5% (inactive) in assay [3]; 82.1% (inactive) in assay [4]; 87.1% (inactive) in assay [5]; 97.1% in assay [6] (setting [9]); 87.1% in assay [6] (setting [10]). In addition, the Her2 level in assay [2] was 162% (inactive). Moreover, the differential viability (reversal) in assay [6] (H69AR cells + 2 uM doxorubicin) is -10.1% (inactive). In addition, the inhibition in assay [7] was 2.63% (inactive); in assay [8], -8.67% (inactive).

For `O=C(CSc1nc(-c2ccccc2)cs1)NCc1ccco1`, the viability in assay [1] is 100%; in assay [3] it was 100% (inactive); in assay [4] it was 103% (inactive); in assay [5], 94.8% (inactive); in assay [6] (setting [9]) it was 93%; in assay [6] (setting [10]), 94.8%. For the same molecule, the Her2 level in assay [2] is 102% (inactive). In assay [6] (H69AR cells + 2 uM doxorubicin), the differential viability (reversal) is 1.79% (inactive). Moreover, the inhibition in assay [7] is -6.08% (inactive); in assay [8] it was -9.18% (inactive).

In the case of `CCn1c(C(=O)OC)cc2c1ccn2-c1ccc(F)cc1`, the viability in assay [1] is 91%; in assay [3], 91% (inactive); in assay [4] it was 86.1% (inactive); in assay [5] it was 83% (inactive); in assay [6] (setting [9]), 75.9%; in assay [6] (setting [10]), 83%. Also, in assay [2], the Her2 level was 80.5% (inactive). For the same molecule, the differential viability (reversal) in assay [6] (H69AR cells + 2 uM doxorubicin) is 7.09% (inactive). Also, the inhibition was -5.13% (inactive) in assay [7] and -1.82% (inactive) in assay [8].

For `Cc1cc(NC(=O)COc2cccc3cccnc23)no1`, the viability is 93% in assay [1]; 93% (inactive) in assay [3]; 102% (inactive) in assay [4]; 81% (inactive) in assay [5]; 79.5% in assay [6] (setting [9]); 81% in assay [6] (setting [10]). Also, in assay [2], the Her2 level is 75% (inactive). Moreover, the differential viability (reversal) in assay [6] (H69AR cells + 2 uM doxorubicin) is 1.54% (inactive). The figures for the inhibition in assay [7] and in assay [8] were -5.47% (inactive) and -2.79% (inactive), respectively.
